Assay outcomes from PubChem.
UBC13 inh = human UBC13 polyubiquitination inhibition | inhibition, % at 20 µM | AID 485273 | 330,000 compounds, 0.47% hits | UBC13 polyubiquitin chain formation, TR-FRET | P61088; in the data active = inhibition above about 45%, passing the limit was not always enough
PREPL inh = inhibitors of human prolyl oligopeptidase-like enzyme PREPL. Q4J6C6. recombinant PREPL, fluorescence polarization activity-based probe. inhibition, % at 5.96 µM. 320,000 compounds, 0.68% hits
Target sequence (Q4J6C6 whole entry, looked up): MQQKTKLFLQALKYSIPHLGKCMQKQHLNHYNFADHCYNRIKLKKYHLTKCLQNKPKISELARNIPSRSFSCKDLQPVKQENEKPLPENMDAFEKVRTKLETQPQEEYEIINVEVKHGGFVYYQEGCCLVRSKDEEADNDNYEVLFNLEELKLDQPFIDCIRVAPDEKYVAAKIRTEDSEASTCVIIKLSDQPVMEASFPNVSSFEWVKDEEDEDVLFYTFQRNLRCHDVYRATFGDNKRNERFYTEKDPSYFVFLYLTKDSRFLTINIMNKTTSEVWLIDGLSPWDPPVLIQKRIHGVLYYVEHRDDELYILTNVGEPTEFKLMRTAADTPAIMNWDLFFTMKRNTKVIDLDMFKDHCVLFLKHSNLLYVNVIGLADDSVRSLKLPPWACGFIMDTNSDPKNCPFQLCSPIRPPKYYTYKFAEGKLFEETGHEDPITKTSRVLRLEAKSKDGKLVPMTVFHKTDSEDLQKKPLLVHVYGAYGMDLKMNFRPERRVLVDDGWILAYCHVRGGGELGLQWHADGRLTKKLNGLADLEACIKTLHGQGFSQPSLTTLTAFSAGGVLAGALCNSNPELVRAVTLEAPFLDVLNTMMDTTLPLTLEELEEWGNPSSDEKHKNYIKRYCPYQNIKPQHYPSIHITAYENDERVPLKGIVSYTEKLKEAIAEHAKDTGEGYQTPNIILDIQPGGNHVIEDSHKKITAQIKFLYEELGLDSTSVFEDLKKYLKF
UCH37 inh = human UCH37 deubiquitinating enzyme inhibition. Q9Y5K5. 330,000 compounds, 0.33% hits. purified proteasome/UCH37, Ub-AMC cleavage fluorescence. AID 588478. inhibition, % (no concentration beside the values);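 active = mean inhibition over replicate wells above about 20%, limit read from the data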
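Schedule: 30 min plus 25 min, room temperature / Material: human UCH37 within purified proteasomes / Technique: AMC fluorescence intensity at 355/460 nm / Buffer or medium: pH 7.4 Tris-HCl (50 mM) with ovalbumin, ATP-MgCl2, DTT / Controls: wells without proteasome as full block, compound-free enzyme plus substrate as uninhibited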
Apaf-1 inh = human Apaf-1 inhibition | AID 489030 | reconstituted apoptosome caspase-3 activity, DEVD-Rh110 fluorescence | inhibition, % at 20 µM | O14727 | 330,000 compounds, 0.71% hits; active = inhibition of at least 40% at 20 µM
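System: reconstituted apoptosome with Apaf-1, cytochrome c, caspase-9, procaspase-3, dATP; Signal: Rh110 fluorescence intensity; Schedule: 30 min compound preincubation, 50 min activation, room temperature; Reagent: cytochrome c trigger plus (Z-DEVD)2-Rh110 caspase-3 substrate.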
PREPL confirm = confirmation of human PREPL enzyme inhibitors | recombinant PREPL, fluorescence polarization activity probe | 2,000 compounds, 67% hits | inhibition, % at 5.96 µM | AID 2803 | shares compounds with PREPL inh
Hits are given with their value; 0 = inactive; - = not tested or not shown. This is a sample that favours compounds with a hit; in the whole collection about 1.5% have one here. Rule as the data show it, unless noted: active = inhibition above about 43%; inactive = the rest.

SMILES	UBC13 inh	PREPL inh	UCH37 inh	Apaf-1 inh	PREPL confirm
Nc1[nH]n2c(=O)c3c(nc2c1N=Nc1ccccc1)CCCC3	0	64	0	0	60
COc1cc(NC(=O)CN2CCN(c3ccccc3F)CC2)c(C)cc1[N+](=O)[O-]	0	55	0	0	69
Cc1cc(C)n2nc(/C(C#N)=C/c3ccccn3)c(C#N)c2n1	0	65	0	0	0
COc1cc(/C=C(\C#N)c2ccccn2)ccc1OCc1ccccc1Cl	-	47.1	0	-	0
Cc1ccc(C2(C)NC(=O)N(CC(=O)Nc3ccc4[nH]c(=O)[nH]c4c3)C2=O)cc1 (stereo not drawn)	0	46.5	0	0	0
CC(=NNC(=O)c1nn(C)c(C)c1Br)c1ccc(NC(=O)c2ccccc2F)cc1	-	-	0	-	-
CC(/C=C/c1ccc2c(c1)OCO2)=NNC(=O)CNc1ccc(C)cc1	-	-	0	-	-
C[n+]1c(/C=C/c2ccc(O)cc2)ccc2ccccc21	0	0	0	0	-
CCN(CC)c1ccc(-c2nn3c(-c4ccccc4OC)nnc3s2)cc1	0	57	0	0	0
Nc1[nH]n2c(=O)c3c(nc2c1N=Nc1ccc(Cl)cc1)CCCC3	0	51	0	0	68
COCCNc1nnc(SCC(=O)c2ccc3c(c2)OCO3)s1	0	0	0	0	-
COc1cc(OC)c2c(-c3ccccc3)cc(=O)oc2c1C(CCN1CCCC(C)C1)c1ccc(N(C)C)cc1 (stereo not drawn)	0	0	0	0	-
CCN(CC)c1ccc(C=NNc2nc(C)cc(C)n2)c(O)c1	-	-	0	-	-
O=C(CN1C(=O)S/C(=C\c2cccs2)C1=O)Nc1ccc(C(=O)O)c(O)c1	-	0	0	-	-
CN(CCCNC(=O)c1ccc(C=NO)nc1)CCCN(C)Cc1ccccc1	-	-	0	-	-
N#Cc1ccc(NN=Cc2cn(-c3ccccc3)nc2-c2ccccc2)c([N+](=O)[O-])c1	-	-	0	-	-
NC(=O)[C@@H]1CCCNc2c(I)cc([N+](=O)[O-])cc2C(=O)N[C@@H](CCCN=C(N)N)C(=O)N[C@@H](CCCN=C(N)N)C(=O)N1	0	61.0	0	40.8	58.8
Cc1noc(NS(=O)(=O)c2ccc(NC(=O)Nc3ccc(Cl)c(Cl)c3)cc2)c1C	0	48	0	0	46
COC(=O)NN=Cc1ccc(OC(=O)/C=C/c2ccco2)cc1	-	-	0	-	-
CCCCCNC(=O)c1ccc2c(=O)[nH]c3c(C(=O)NCC4CCCO4)sc(=S)n3c2c1 (stereo not drawn)	0	61	0	0	57
Cn1nc(C(F)(F)F)c(C=NOC(=O)c2ccc(Cl)cc2)c1Cl	-	-	0	-	-
O=C(NN=Cc1ccco1)c1ccc(OCc2ccccc2)cc1	-	-	0	-	-
CCCCCc1cc(=O)oc2c(C(CCN3CCN(c4ccccc4)CC3)c3ccc(N(C)C)cc3)c(OC)cc(OC)c12 (stereo not drawn)	0	0	0	0	-
CCc1ccc(C2CC(c3ccc(Cl)cc3)n3nc(N)nc3N2)cc1 (stereo not drawn)	0	45.1	0	0	49.5
CCCn1cnc2cc(NCc3ccc(Br)cc3)ccc21	0	49	0	0	46
SMILES	UBC13 inh	PREPL inh	UCH37 inh	Apaf-1 inh	PREPL confirm
CC(CC(=O)Nc1cccnc1)=NNC(=O)C(C)Oc1ccc(Cl)cc1Cl (stereo not drawn)	-	-	0	-	-
O=C(CNC(=O)c1ccc([N+](=O)[O-])cc1)NN=Cc1ccc(OC(=O)c2ccccc2)cc1	-	-	0	-	-
Cc1ccc(C)c(C(=O)OCC(=O)Nc2cccc(S(=O)(=O)NC3=NCCCCC3)c2)c1	0	46	0	0	0
CC(=NNC(=S)NCc1ccccc1)c1ccccc1F	-	-	0	-	-
Cc1ccc(C=NNC(=O)c2ccc3nc[nH]c3c2)s1	-	-	0	-	-
COc1ccc(C2CC(c3cccc(Cl)c3)n3nc(N)nc3N2)cc1 (stereo not drawn)	0	54.6	0	0	57.0
COc1ccc(NS(=O)(=O)c2ccc(NN=Cc3ccc(C(=O)O)cc3)c([N+](=O)[O-])c2)cc1	0	45.1	-	0	0
COc1ccc(C2CC(c3cccc(C)c3)n3nc(N)nc3N2)cc1 (stereo not drawn)	0	54.8	0	0	58.7
CN(C)c1ccc(C(CNC(=O)c2ccccc2)c2c[nH]c3ccccc23)cc1 (stereo not drawn)	0	51	0	0	59
O=[N+]([O-])c1ccc2c(c1)C(N1CCOCC1)/C(=C/COc1ccc(F)cc1)O2 (stereo not drawn)	0	47.6	0	0	0
COc1ccccc1C=NNC(=O)CC(=O)Nc1ccc(Cl)c(Cl)c1	-	-	0	-	-
CC(Cc1ccccc1)=NNC(=O)CNC(=O)c1ccc(Cl)cc1Cl	-	-	0	-	-
O=C(COc1ccccc1[N+](=O)[O-])N/N=C/c1cccc(OC(=O)c2ccc3c(c2)OCO3)c1	0	47	-	0	0
Cc1cccc(C)c1N(CC(=O)NN=Cc1cc(Br)c(C)o1)S(C)(=O)=O	-	-	0	-	-
O=C(NCc1ccccc1)c1ccc2c(=O)[nH]c3c(C(=O)NCC4CCCO4)sc(=S)n3c2c1 (stereo not drawn)	0	44	0	0	64
O=C(O)c1ccccc1NS(=O)(=O)c1ccc(NN=Cc2ccc(F)cc2)c([N+](=O)[O-])c1	0	43.6	0	0	0
CN1CCN(C(c2cccc(C(F)(F)F)c2)c2nnnn2C(C)(C)C)CC1 (stereo not drawn)	0	43	0	0	0
CC(=NNC(=O)CN1CCN(Cc2ccccc2)CC1)c1cccs1	-	-	0	-	-
c1ccc(CNc2nc(-c3ccccn3)nc3ccccc23)cc1	0	67	0	0	64
FC(F)(F)c1cc(CCN2C(=S)NC[C@@H]2Cc2ccccc2)cc(C(F)(F)F)c1	0	0	0	0	-
CCC(=NNc1ccccc1)c1cnnc(SC)n1	-	-	0	-	-
COc1cc(/C=C2/C(=O)NN(c3ccc(Cl)c(Cl)c3)C2=O)cc([N+](=O)[O-])c1O	-	53	22	-	0
CCOC(=O)NN=Cc1c(F)cccc1F	-	-	0	-	-
CN(C)c1ccc(C(CNC(=O)c2ccccc2F)c2c[nH]c3ccccc23)cc1 (stereo not drawn)	0	47	26	0	51
CCCc1c(C(=O)NN=Cc2cccs2)nnn1-c1nonc1N	-	-	0	-	-
SMILES	UBC13 inh	PREPL inh	UCH37 inh	Apaf-1 inh	PREPL confirm
Nc1c(S(=O)(=O)c2ccccc2)c2nc3ccccc3nc2n1N=Cc1ccco1	-	-	0	-	-
CN1CCN(c2ccc(Cl)cc2NC(=O)c2cc(=O)[nH]c3ccccc23)CC1	0	0	0	0	-
COc1cccc(C2CC(c3ccc(F)cc3)Nc3nc(N)nn32)c1 (stereo not drawn)	0	43.5	0	0	45.7
Cc1ccc(C2CC(c3ccc(C)cc3)n3nc(N)nc3N2)cc1 (stereo not drawn)	0	52.8	0	0	48.2
CCC(CO)[n+]1c(C)cc(/C=C2\Sc3ccccc3N2Cc2ccccc2)cc1C (stereo not drawn)	-	76.7	0	-	73.0
COc1ccc(C2CC(c3ccccc3)Nc3nc(N)nn32)cc1 (stereo not drawn)	0	0	0	0	-
COc1ccc(-c2c(-c3ccccc3)c(C(=O)C(=O)NCCCN(C)C)n3ccc4cc(OC)c(OC)cc4c23)cc1OC	0	46	0	0	52
Cc1scc(C(=O)NN=Cc2ccc(Cl)s2)c1C	-	-	0	-	-
N#Cc1nc(COc2ccc(-c3ccccc3)cc2)oc1NCCCN1CCOCC1	0	45	0	0	0
O=C(CNC(=O)c1ccccc1)NN=Cc1cn[nH]c1-c1ccccc1	-	-	0	-	-
COc1cc([N+](=O)[O-])cc(C=NNC(=O)C2COc3ccccc3O2)c1O (stereo not drawn)	-	-	0	-	-
